Test: Toxicity liver stage against HepG2, at 10uM
Type: cell-based
Parameters: test concentration 10 uM, cell line HepG2-A16-CD81EGFP
Details: human, HepG2-A16-CD81EGFP cells; read-out: INHIBITION
How it was run: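 Uninfected HepG2-A16-CD81EGFP cells, 3 × 10^3 per well, 1536-well, plated on prespotted compound at 10 μM final, parasite-free screening media added to match infected plates; puromycin 10 μM positive, DMSO 0.5% negative; run in parallel with 48 h PbLuc assay at 37 °C, 5% CO2; viability by CellTiter-Glo luminescence, normalized to controls.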

Compound	cytotoxicity at 10 µM [%]
CN1C[C@@H](F)[C@@H](OCc2nc3ccccc3[nH]2)C1	5.34
CO[C@H]1C(=O)N(C)C2(CCNCC2)[C@@H]1C(=O)Nc1ccccc1	6.17
Cc1nc(N2CCN(C(=O)c3cccs3)CC2)cc(-n2cccc2)n1	1.01
CC(C)(C)c1cc(=O)n2c(n1)SCC(C(=O)NCc1ccccn1)C2 (centres undefined)	-6.88
c1cn2c(n1)CNCC(COCC1CC1)C2 (centres undefined)	17.4
CN1CCN(C(=O)C[C@@H]2COC[C@H]3CN(c4ccncn4)C[C@@H]23)CC1	-134
O=C(CC1CC1)N[C@@H]1CN(Cc2nccs2)C[C@@H]2CCCO[C@@H]21	8.85
O=C(c1cccc(F)c1)N1C[C@H]2CCCC(OCc3cccnc3)[C@H]2C1 (some centres undefined)	8.21
CCOCC1CN(Cc2ccc3c(c2)OCO3)Cc2nccn2C1 (centres undefined)	-126
COC(=O)CC1CCN(C(=O)c2ccc(C)cc2)CC1	4.99
Cc1noc([C@H]2COC[C@H]3CN(C(=O)Cc4ccc(F)cc4)C[C@H]32)n1	-21.1
CCCN1C(=O)c2ccccc2C1OC (centres undefined)	-10.1
CC(C)C(NC(=O)C1CCCC1)c1cc(O)nc(-c2cccnc2)n1 (centres undefined)	9.82
CS(=O)(=O)N1CCC(c2cnc(-c3cn[nH]c3)cn2)CC1	3.64
COc1ccc2c(c1)CC(C1CCOCC1)N(C(=O)c1ccnn1C)C2 (centres undefined)	-0.516
COc1ccc(Br)cc1SCCS(C)(=O)=O	2.71
CN(C)CCN(CC1CCCO1)C(=O)Cc1cn2ccccc2n1 (centres undefined)	-2.96
Cc1ccc(C(O)CN(C)Cc2cnn(C)c2)cc1C (centres undefined)	-5.37
O=C(NCc1ccon1)Nc1cc(F)ccc1N1CCCCC1	12.7
CS(=O)(=O)NC1CC(=O)N(c2ccccc2Cl)C1 (centres undefined)	-0.585
N#Cc1ccc(F)c(CN2CCCC2Cn2cncn2)c1 (centres undefined)	8.21
Cc1nc(CNCc2ccc(N3CCN(C)CC3)nc2)cs1	-5.33

Compound	cytotoxicity at 10 µM [%]
OCCN1CCC(CNCCOCC(F)(F)F)CC1	-0.903
CNC(=O)NC(=O)C(C)N1CCN(C2CCCC2)CC1 (centres undefined)	-14
CC(C)c1ccc(O)c(C(=O)NCc2nncn2C)c1	-3
C=C(C)CN(CC)C(=O)Nc1ccccc1CN(C)C(C)=O	-9.6
CN(CC(=O)N(C)C1CC1)C1CCN(c2ccc(Cl)cc2)CC1	0.153
Cc1cccc(C(=O)NC(C(=O)NCc2ccc(O)nc2)C(C)C)c1 (centres undefined)	-7.81
Cc1cc(CN2CCN(C(=O)C3(C#N)CCCC3)CC2)on1	-14.9
Cc1cc(NC(=O)NC(C)(C)c2nc(C)c(C)s2)no1	-1.95
CCOC(=O)c1nnc2ccccc2c1N1CCOC(C)(C)C1	13.8
CSc1ccc(C(CC(=O)O)NC(=O)c2cc(C)on2)cc1 (centres undefined)	-12.1
COc1cc(NC(=O)NC2CCOCC2)ccc1N1CCOC1=O	-4.59
CS(=O)(=O)N1CCCCCC1C1CCN(Cc2nc(C3CC3)no2)CC1 (centres undefined)	-4.09
Cc1cc(C2CCCN2C(=O)NCc2cccnc2OC(C)C)on1 (centres undefined)	-9.63
Cc1noc(C)c1CNC(=O)NCCOc1ccc(F)cc1F	0.409
CNC(=O)CN1CCC(NC(=O)Cn2cc(C)c3ccccc32)CC1	-4.65
COc1ccc(CNC(=O)Nc2ccc(=O)n(C)c2)cc1	1.92
Cc1ccc(F)c2c1CCCN2C(=O)c1cn(CC(=O)N(C)C)nn1	-0.367
Cc1cc(NCC(=O)N(C)C(C)c2cccs2)c(C(N)=O)cc1F (centres undefined)	-0.99
COCCn1cc(NC(=O)NC(C)CCc2ccccc2)ccc1=O (centres undefined)	3.4
Cc1cc(N2CCC(N(C)Cc3cc(=O)c(O)co3)CC2)nc(C)n1	2.34
Cc1noc(CNc2ccccc2C(=O)N2CCCC(O)C2)n1 (centres undefined)	-3.13
Cc1occc1CNC(=O)C1(C)CCCN1C(=O)c1ccccc1 (centres undefined)	-9.34

Compound	cytotoxicity at 10 µM [%]
COC(=O)CCCNC(=O)N1CCc2c(F)ccc(F)c2C1	-11.2
CC(C)(C)Cc1noc2ncc(C(=O)N3CCC3)cc12	7.28
Cn1ccc(C(=O)N(CC(F)(F)F)c2cccc(Cl)c2)cc1=O	-0.0519
Cc1cc(F)c(S(=O)(=O)NCc2ccnc(N(C)C)n2)cc1F	-156
CCC(=O)N(CC)CCc1nccs1	9.66
O=C(NC1CCCN(c2ccccc2Cl)C1)c1ccc(=O)[nH]n1 (centres undefined)	-4.46
N#Cc1ccsc1N1CCC(Sc2ccncc2)C1=O (centres undefined)	-15.7
CCN(Cc1nc(C2CC2)no1)Cc1ccc(C#N)cc1F	3.82
CN(Cc1nnc(C2CC2)n1C)S(=O)(=O)Cc1ccccc1F	16.8
Cc1ccc(C(=O)N2CC(C(N)=O)O[C@H](C)C2)c(C)c1 (some centres undefined)	-0.29
Cc1cc(F)ccc1N1CCCC(NC(=O)CCc2ccncc2)C1 (centres undefined)	8.72
Cc1nc(C2CCCN2CCc2cccs2)no1 (centres undefined)	10.4
N#Cc1ccc(NC2CCN(c3ncccn3)CC2)cc1Cl	8.8
COC(=O)[C@H]1CCCCN1C(=O)c1cccc(-n2cccn2)c1	-8.29
Cc1nc(CN2C(=O)CC[C@@H]3[C@H]2CCN3C(=O)c2ccc[nH]2)cs1	-77.3
CC(=O)N1CCC2(CCCN(C(=O)c3ccc(Cl)c(C(F)(F)F)c3)C2)C1 (centres undefined)	-81.8
O=C(c1ccc(-c2ccoc2)nc1)N1CCCN(C2CCCCC2)CC1	7.69
COc1ccc2c(c1)OCC(Cc1cnccc1N)C2 (centres undefined)	4.28
CC(C)S(=O)(=O)N1CCCC(c2nccn2Cc2cccnc2)C1 (centres undefined)	3.72
O=C(CCN1CCCC1c1ccccn1)N1CCc2ccccc2C1 (centres undefined)	2.87
CCCN1CC2(CCN(c3ncc(F)cn3)CC2)CC1C(=O)O (centres undefined)	-1.71
CCc1nc(NCC2CCCN(C(=O)C3CC3)C2)c2cnn(C)c2n1 (centres undefined)	1.14

Compound	cytotoxicity at 10 µM [%]
CC1(C)CC1(C(=O)N1CC(c2cccnc2)C1)c1ccccc1F (centres undefined)	-10.7
CCOCCNC(=O)c1cc(COc2cncc(Cl)c2)on1	7.62
O=C(NCCC1CN(Cc2cccnc2)CCO1)c1ccsc1 (centres undefined)	-8.03
CC(C)N(C)S(=O)(=O)c1ccc2c(c1)CCN(C(=O)c1cnccn1)C2	-6.17
c1[nH]c(CC2CCCC2)nc1CN1CCCC2(CCOC2)C1 (centres undefined)	-9.12
CC(C)Cc1cc(CNC(=O)C2CCCN(C(=O)N(C)C)C2)no1 (centres undefined)	2.31
Cc1ccc(OC2CCN(C(=O)C(C)Cn3cccn3)CC2)cc1 (centres undefined)	-2.09
Cc1ccc(CN(CCCO)Cc2nc3ccccc3[nH]2)s1	7.18
O=C(c1ccc2cccc(F)c2n1)N1CCN(CCn2cccc2)CC1	13.5
Cc1cnccc1-n1nc(C(C)C)nc1CS(C)(=O)=O	0.999
COc1ccc(CN2CCC(O)(CN3CCCCC3)C2)c(C)c1 (centres undefined)	7.5
CCc1cc(N2CCC(NC3CCOCC3)CC2)nc(N(C)C)n1	-14.5
CC1CCN(Cc2cnc(S(=O)(=O)CC3CC3)n2CC2CCCO2)CC1 (centres undefined)	6.17
Cc1ncc2c(n1)CN(Cc1nc(-c3cccs3)no1)CC2	-9.8
Cc1ccc(NC2CCN(C(=O)c3ccoc3C)CC2)nn1	-12.7
CC(=O)N1CCN(C(=O)CCCc2nnc(-c3ccccc3)o2)CC1	-12.5
Cc1ccc(-c2nc(CN3CCc4cnc(C)nc4C3)no2)cc1	-5.12
Cc1csc(N2CCN(C(=O)Cc3cccs3)CC2)n1	-23.3
Cc1ccccc1OCCC(=O)NC(C)c1nnc2n1CCCCC2 (centres undefined)	-12.3
Cc1nn(C)c(C)c1NC(=O)CN1CCCC1c1c(C)nn(C)c1C (centres undefined)	-6.44
CCc1nc(C(=O)N2CCN(C)CC2C)nn1-c1ccccc1Cl (centres undefined)	-2.38
CC(NC(=O)CSCC#N)c1cccc(NC(=O)c2ccccc2)c1 (centres undefined)	-1.79

Compound	cytotoxicity at 10 µM [%]
CCc1nc2n(n1)CC(NCc1noc(-c3ccccc3)n1)CC2 (centres undefined)	-10.6
c1nc2n(n1)CC(NCc1nc(-c3ccsc3)no1)CC2 (centres undefined)	-8.13
O=C(c1nc(=O)[nH][nH]1)N1CCCC(c2cc(C(F)(F)F)[nH]n2)C1 (centres undefined)	-12.3
Cc1cc(C)cc(C2(C(=O)N3CCCC(n4cncn4)C3)CC2)c1 (centres undefined)	-3
Cc1ccc(-c2cc(CN3CCCC(Cn4cncn4)C3)on2)cc1 (centres undefined)	-11.8
O=C(C1CC=CC1)N1CCC2(CC1)CNCCO2	1.46
COC[C@@H]1CC[C@H]2[C@H](CCN2C(=O)c2ccncc2F)O1	-8.82
Fc1cccnc1O[C@H]1CN(Cc2ccoc2)[C@@H]2CCCO[C@H]12	-0.908
Cc1ccc(CN2CC[C@H]3[C@H]2CC(=O)N3c2ccsc2)o1	1.12
O=C(Nc1cccnc1)[C@H]1C[C@@H]2CCN(Cc3nccs3)C[C@@H]2O1	-68.2
CC(C)N1CCc2ncn(C)c2C1C(=O)N1CCOCC1 (centres undefined)	10.9
O=C(NC1CC1)N1CC[C@H](OCC2CC2)[C@@H]1Cc1cccnc1	1.36
CCOCC1CN(CC2CC2)Cc2nn(CC3CC3)cc21 (centres undefined)	0.748
Cc1cccc(CN2CCN3C[C@H](Oc4cccnc4)C[C@H]3C2)n1	6.61
NC(CNS(=O)(=O)Cc1cccc2cccnc12)c1ccccc1 (centres undefined)	-5.39
CN(C)C(=O)c1cnc2n1CCN(Cc1ccc3c(c1)OCO3)C2	-69
CCN(CC)CCN1CCO[C@H]2[C@@H](OCc3ccncc3)CC[C@@H]21	-4.65
NC1CCN(C(=O)c2c(F)cccc2Br)CC1	11.4
COc1ccc(CN2C[C@@H]3C[C@H](C(=O)Nc4cccnc4)[C@H](C2)O3)cc1	-72.4
O=c1[nH]c2cn(-c3cccc(F)c3)c(=O)n2n1Cc1ccc(Cl)cc1	8.53
Cn1[nH]c(C2CCCN(C(=O)CO)C2)cc1=O (centres undefined)	2.01
